# Experimental data taken from ChEMBL document CHEMBL1132418, “Structure-immunosuppressive activity relationships of new analogues of 15-deoxyspergualin. 1. Structural modifications of the hydroxyglycine moiety” (1999).
# Key:
# Assay type in all cases: functional
# Mus musculus [1] = test: In vivo immunosuppressive activity in mouse GVHD (graft-versus-host disease) model and the mean survival days evaluated (dose of 3 mg/kg)
# In short: (§1)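 Mouse GVHD model. Compounds were dissolved in aqueous solution and given i.p. on days 1 to 10 (day 6 omitted), first at 3 mg/kg/day and then at 1 mg/kg/day. Survival was followed to day 60 after cell injection and reported as mean survival in days ± deviation.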
# Mus musculus [2] = test: In vivo immunosuppressive activity at a dose of 1 mg/kg in mouse GVHD (graft-versus-host disease) model and the mean survival days evaluated.; in short: as §1
# Rattus norvegicus [3] = test: Compound (6 mg/kg) is evaluated for prevention of graft rejection after heart allotransplantation in the Dark Agouti to Lewis rat combination.
# In short: (§2)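 Dark Agouti donor hearts transplanted into Lewis rat recipients (fully histoincompatible; high-responder recipient). Compounds given daily i.p. at 6 mg/kg/day for 10 days, starting 1 day after surgery. Graft survival recorded for each animal in days and reported as mean ± SD, with a statistical comparison against controls.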
# Rattus norvegicus [4] = species: Rattus norvegicus; test: Compound is evaluated for prevention of graft rejection after heart allotransplantation in the dark agouti Lewis rat combination.; in short: as §2
Compound,Mean survival (Mus musculus [1]) [days],other results
NCCCNCCCCNC(=O)NCCC(=O)NCCCCCCN=C(N)N,15,–
COC(C(=O)NCCCCCCN=C(N)N)C(=O)NCCCCNCCCN (configuration not stated),55,Mean survival (Mus musculus [2]): 27 days
NCCCNCCCCNC(=O)C(C(=O)NCCCCCCN=C(N)N)c1ccccc1 (configuration not stated),19,–
COC(OC)(C(=O)NCCCCCCN=C(N)N)C(=O)NCCCCNCCCN,12,–
CN(CCCCNCCCN)C(=O)OCC(=O)NCCCCCCN=C(N)N,15,–
CN(CCCCCCN=C(N)N)C(=O)CC(=O)NCCCCNCCCN,14,–
NCCCNCCCCNC(=O)/C=C/C(=O)NCCCCCCN=C(N)N,17,–
CC(=O)NC(C(=O)NCCCCCCN=C(N)N)C(=O)NCCCCNCCCN (configuration not stated),16,–
CN(CC(=O)NCCCCCCN=C(N)N)C(=O)NCCCCNCCCN,17,–
N=C(N)NCCCCCCC(=O)NC(O)C(=O)NCCCCNCCCN (configuration not stated) [GUSPERIMUS],57,Mean survival (Rattus norvegicus [3]): 38 days; Mean survival (Mus musculus [2]): 38 days
NCCCNCCCCNC(=O)/C=C\C(=O)NCCCCCCN=C(N)N,17,–
NCCCNCCCCNC(=O)C(N)C(=O)NCCCCCCN=C(N)N (configuration not stated),16,–
NCCCNCCCCNCCC(=O)NCCCCCCN=C(N)N,13,–
NCCCNCCCCNC(=O)C(OCc1ccccc1)C(=O)NCCCCCCN=C(N)N (configuration not stated),14,–
CN(CCCCCCN=C(N)N)C(=O)COC(=O)NCCCCNCCCN,14,–
NCCCNCCCCNC(=O)CNC(=O)NCCCCCCN=C(N)N,24,–
N=C(N)NCCCCCCNC(=O)COC(=O)NCCCCNCCCN [TRESPERIMUS],58,Mean survival (Rattus norvegicus [3]): 54 days; Mean survival (Mus musculus [2]): 46 days
NCCCNCCCCC(=O)NCC(=O)NCCCCCCN=C(N)N,22,–
NCCCNCCCCNC(=O)C(Cc1ccccc1)C(=O)NCCCCCCN=C(N)N (configuration not stated),16,–
NCCCNCCCCOC(=O)NCNC(=O)CCCCCCN=C(N)N,58,Mean survival (Mus musculus [2]): 32 days
NCCCNCCCCNC(=O)CCC(=O)NCCCCCCN=C(N)N,16,–

Compound,Mean survival (Mus musculus [1]) [days],other results
NCCCNCCCCNC(=O)CCCCCCCCCN=C(N)N,16,–
CC(C(=O)NCCCCCCN=C(N)N)C(=O)NCCCCNCCCN (configuration not stated),16,–
NCCCNCCCCNC(=O)NCC(=O)NCCCCCCN=C(N)N,48,Mean survival (Mus musculus [2]): 42 days; Mean survival (Rattus norvegicus [4]): 12 days
NCCCNCCCCNC(=O)C(O)C(=O)NCCCCCCN=C(N)N (configuration not stated),53,Mean survival (Rattus norvegicus [3]): 33 days; Mean survival (Mus musculus [2]): 12 days
NCCCNCCCCNC(=O)C(CO)(CO)C(=O)NCCCCCCN=C(N)N,17,–
NCCCNCCCCNC(=O)CCCC(=O)NCCCCCCN=C(N)N,15,–
NCCCNCCCCOC(=O)NCC(=O)NCCCCCCN=C(N)N,48,Mean survival (Mus musculus [2]): 55 days
NCCCNCCCCNC(=O)C(O)CC(=O)NCCCCCCN=C(N)N (configuration not stated),15,–
NCCCNCCCCCC(=O)NCC(=O)NCCCCCCN=C(N)N,18,–
CC(C)(C(=O)NCCCCCCN=C(N)N)C(=O)NCCCCNCCCN,15,–
NCCCNCCCCNC(=O)C(F)C(=O)NCCCCCCN=C(N)N (configuration not stated),60,Mean survival (Mus musculus [2]): 18 days
NCCCNCCCCNC(=O)OCCC(=O)NCCCCCCN=C(N)N,13,–
NCCCNCCCCNC(=O)OCCNCCCCCCN=C(N)N,34,–
NCCCNCCCCNC(=O)C(=O)NCCCCCCN=C(N)N,34,Mean survival (Rattus norvegicus [3]): 12 days; Mean survival (Mus musculus [2]): 53 days
CN(CCCCNCCCN)C(=O)CC(=O)NCCCCCCN=C(N)N,12,–
NCCCNCCCCNC(=O)SCC(=O)NCCCCCCN=C(N)N,17,–
CCC(C(=O)NCCCCCCN=C(N)N)C(=O)NCCCCNCCCN (configuration not stated),19,–
NCCCNCCCCNC(=O)COC(=O)NCCCCCCN=C(N)N,13,–
NCCCNCCCCNS(=O)(=O)CC(=O)NCCCCCCN=C(N)N,15,–
NCCCNCCCCNC(=O)CC(=O)NCCCCCCN=C(N)N,52,Mean survival (Rattus norvegicus [3]): 9 days; Mean survival (Mus musculus [2]): 53 days
